Results pooled from the literature.
Protocols differ between the studies behind these lines.
PKN1: Serine/threonine-protein kinase N1 (PKN1, Homo sapiens, UniProt Q16512)
MAOB: Amine oxidase [flavin-containing] B (MAOB, Homo sapiens, UniProt P27338)
PADI4: Protein-arginine deiminase type-4 (PADI4, Homo sapiens, UniProt Q9UM07)
CA9: Carbonic anhydrase 9 (CA9, Homo sapiens, UniProt Q16790)
HRH1: Histamine H1 receptor (HRH1, Homo sapiens, UniProt P35367)

COc1cc2ncnc(Nc3ccc(F)c(Cl)c3)c2cc1NC(=O)/C=C/CN1CCCCC1 — activity vs control (PKN1; enzyme activity, inhibitor; 1 µM): 87%
Cc1cc(N)ccc1NC(=O)c1ccccc1 — inhibition (MAOB; enzyme activity, inhibitor; 1 µM, 20 min): -2%
N=C(CF)NCCC[C@H](NC(=O)c1ccccc1C(=O)O)c1nn[nH]n1 — kinact/KI (PADI4; enzyme activity, inhibitor): 780 M⁻¹ s⁻¹
CCOC(=O)C1CSc2[nH]c(=O)sc2C1c1cn(-c2ccccc2)nc1-c1ccc(Cl)cc1 (centres unmarked) — inhibition (CA9; enzyme activity, inhibitor; 1 µM): 70.1%
CN1CCC(C2c3ccccc3C=Cc3ccccc32)CC1 — kon (HRH1; binding): 667000 M⁻¹ s⁻¹
CC#CC(=O)Nc1cc2c(Nc3ccc(F)c(Cl)c3)ncnc2cn1 — activity vs control (PKN1; enzyme activity, inhibitor; 1 µM): 81%
O=C(Nc1ccc([N+](=O)[O-])cc1Cl)c1ccccc1O — inhibition (MAOB; enzyme activity, inhibitor; 1 µM, 20 min): 14%
CN(C)CCOC1c2ccccc2CCc2ccccc21 — koff (HRH1; binding): 0.00215 s⁻¹
N=C(N)NCCC[C@H](NC(=O)[C@H](CC(=O)O)NC(=O)[C@H](Cc1c[nH]c2ccccc12)NC(=O)[C@H](CCCNC(=N)N)NC(=O)[C@@H](N)Cc1ccccc1)C(=O)N[C@@H](Cc1ccccc1)C(=O)NCC(=O)O — Emax (Melanocortin receptor 5 (Mus musculus, UniProt P41149); cAMP, agonist; HEK293): 90%
O=C(Nc1cccc(Cl)c1)c1ccc([N+](=O)[O-])cc1Cl — inhibition (MAOB; enzyme activity, inhibitor; 1 µM, 20 min): 36%
CCOC(=O)C1CSc2[nH]c(=O)sc2C1c1cn(-c2ccccc2)nc1-c1ccc(OC)cc1 (centres unmarked) — inhibition (CA9; enzyme activity, inhibitor; 10 nM): 21.5%
CN1CCN(C2c3ccccc3C=Cc3ccccc32)CC1 — koff (HRH1; binding): 0.000583 s⁻¹
CC(C)(C)n1nnc([C@H](CCCNC(=N)CCl)NC(=O)c2ccccc2C(=O)O)n1 — kinact/KI (PADI4; enzyme activity, inhibitor): 423 M⁻¹ s⁻¹
O=C(Nc1ccc(C(F)(F)F)cc1)c1cc2ccccc2cc1O — inhibition (MAOB; enzyme activity, inhibitor; 1 µM, 20 min): 67%
CN1CCC(=C(c2ccccc2)c2ccccc2)CC1 — koff (HRH1; binding): 0.00583 s⁻¹
Cc1cccnc1C(=O)Nc1ccc(N2C(=O)c3ccccc3C2=O)c(Cl)c1 — Emax (Metabotropic glutamate receptor 1 (GRM1, Homo sapiens, UniProt Q13255); calcium signal, positive allosteric modulator; T-REx-293): 91%
N=C(CCl)NCCC[C@H](NC(=O)c1ccc(-c2ccccc2)cc1)c1nn[nH]n1 — kinact/KI (PADI4; enzyme activity, inhibitor): 398 M⁻¹ s⁻¹
CCn1c(=O)c(-c2ccc(Cl)cc2Cl)cc2cnc(Nc3ccc(N4CCNCC4)c(F)c3)nc21 — activity vs control (PKN1; enzyme activity, inhibitor; 1 µM): 47%
CCOC(=O)C1CSc2[nH]c(=O)sc2C1c1cn(-c2ccccc2)nc1-c1ccccc1 (centres unmarked) — inhibition (CA9; enzyme activity, inhibitor; 10 nM): 15.6%
CC1=C(C(=O)Nc2ccc([N+](=O)[O-])cc2Cl)Cc2ccccc21 — inhibition (MAOB; enzyme activity, inhibitor; 1 µM, 20 min): 44%
N#CC1CSc2[nH]c(=O)sc2C1c1cn(-c2ccccc2)nc1-c1ccc(Br)cc1 (centres unmarked) — inhibition (CA9; enzyme activity, inhibitor; 10 µM): 88.5%
COc1cc2c(CCNC(C)=O)c[nH]c2cc1O — Km (Sulfotransferase 1A1 (SULT1A1, Homo sapiens, UniProt P50225); enzyme activity, substrate; pH 7): 8.2 µM
CCOc1ccc(C(=O)Nc2ccc([N+](=O)[O-])cc2C(F)(F)F)cc1OCC — inhibition (MAOB; enzyme activity, inhibitor; 1 µM, 20 min): 62%
Cc1ccc(-c2nn(-c3ccccc3)cc2C2c3sc(=O)[nH]c3SC3C(=O)N(c4ccccc4)C(=O)C32)cc1 (centres unmarked) — inhibition (CA9; enzyme activity, inhibitor; 10 nM): 17.8%
N#Cc1ccc(NC(=O)c2ccccc2O)cc1 — inhibition (MAOB; enzyme activity, inhibitor; 1 µM, 20 min): 32%
S=C(NCc1ccc2c(c1)OCO2)N1CCN(c2ncnc3c2oc2ccccc23)CC1 — activity vs control (PKN1; enzyme activity, inhibitor; 1 µM): 98%
N=C(CCl)NCCC[C@H](NC(=O)c1ccccc1)c1nn[nH]n1 — kinact/KI (PADI4; enzyme activity, inhibitor): 287 M⁻¹ s⁻¹
Cn1c(=O)n(-c2ccc(C(C)(C)C#N)cc2)c2c3cc(-c4cnc5ccccc5c4)ccc3ncc21 — activity vs control (PKN1; enzyme activity, inhibitor; 1 µM): 84%
COc1cc([N+](=O)[O-])ccc1NC(=O)c1ccc2c(c1)OCO2 — inhibition (MAOB; enzyme activity, inhibitor; 1 µM, 20 min): 47%
CCC(=O)N1CCN(c2ccc(-n3c(=O)ccc4cnc5ccc(-c6cnc7ccccc7c6)cc5c43)cc2C(F)(F)F)CC1 — activity vs control (PKN1; enzyme activity, inhibitor; 1 µM): 97%
CCOC(=O)C1CSc2[nH]c(=O)sc2C1c1cn(-c2ccccc2)nc1-c1ccc(Br)cc1 (centres unmarked) — inhibition (CA9; enzyme activity, inhibitor; 1 µM): 61%
N#Cc1cnc(Nc2cc(NC[C@H]3CNCCO3)c(C(F)(F)F)cn2)cn1 — activity vs control (PKN1; enzyme activity, inhibitor; 1 µM): 86%
COc1cc(NC(C)=O)c(Cl)cc1C(=O)Nc1nccs1 — inhibition (Beta-1 adrenergic receptor (ADRB1, Homo sapiens, UniProt P08588); cell-free assay; 10 µM): 2.5%
Cc1c(Cn2c(C)nc3c(C(=O)O)cc(N4CCOCC4)cc32)cccc1C(F)(F)F — activity vs control (PKN1; enzyme activity, inhibitor; 1 µM): 88%
CN1CCC(=C2c3ccccc3CCc3cccnc32)CC1 — kon (HRH1; binding): 533000 M⁻¹ s⁻¹
